Data reported in PubChem BioAssay AID573 (SRMLSC, 2007).
Among all 65,000 compounds or so, about 1,400 (2.2%) were called active. For the sample, actives were picked, then their nearest neighbours and some compounds at random. Values without a mark were called inactive.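 The calls were made as follows: active = growth inhibition at or above a cutoff equal to the mean over every tested compound plus 3 SD (cut at about 60% in these data); inactive = the rest.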

Test: growth inhibitors of E. coli tolC mutant, primary screen, strain BW25113 ΔtolC::kan, 384-well (AID 573);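 also: growth measured after 20 h incubation at 37 °C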
Conditions: OD615, hits give high values, screened at 10 µM (by protocol)
Method in brief: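 signal = optical density read at 615 nm | test system = E. coli ΔtolC::kan strain BW25113 | timing = 20 h compound exposure of bacteria at 37 °C | buffer or medium = LB medium plus 50 µg/mL kanamycin | compound dosing = 10 µM final, single dose | evaluation = % inhibition of E. coli growth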

Structure (SMILES) | growth inhibition
CC1CCCCN1S(=O)(=O)c1ccc(C(=O)Nc2nnc(-c3cccs3)o2)cc1 (stereo unspecified) | 99.1% (active)
Cc1nc2nc(COc3ccccc3)[nH]n2c(=O)c1C | 11.6%
Cc1cccc(NC(=O)COc2ccc(Br)cc2C)n1 | 8.04%
COc1cccc(NC(=O)Nc2nnc(N3CCCCC3C)s2)c1 (stereo unspecified) | 61.5% (active)
COc1cc(OC)cc(C(=O)Nc2ccc(-c3nc4ccccc4o3)c(O)c2)c1 | 19.7%
C=CCNC(=O)CCCOc1cccc(C)c1 | -3.22%
Cc1ccccc1OCC(=O)Nc1ccc(N2CCN(C(=O)C(C)C)CC2)c(Cl)c1 | 42.8%
C[C@H](NC(=O)OC(C)(C)C)c1nnc(SCC(=O)Nc2ccc(Br)cc2)o1 | 15.3%
COc1ccc(CCNS(=O)(=O)c2ccc(F)cc2)cc1OC | -5.35%
CCS(=O)(=O)n1nc(-c2ccc(OC)cc2)nc1SC | 2.8%
CC(C)(CSc1nncn1/N=C/c1ccco1)NS(=O)(=O)c1ccc(Cl)cc1 | 15.6%
Cn1c(=O)c2c(nc(Br)n2CCSc2nc3ccccc3o2)n(C)c1=O | 4.61%
Clc1ccc(Nc2nc(-c3cccs3)cs2)nc1 | 81.1% (active)
COc1ccc(C(C(O)C(=O)c2c[nH]c3ccccc23)N2CCN(c3ccccc3)CC2)cc1 (stereo unspecified) | 72.1% (active)
COc1cccc(NC(=O)CN(C)S(=O)(=O)c2ccc(C)cc2)c1 | 13.3%
Cc1cc(C(F)(F)F)c(C#N)c(SCC(=O)NC2CC2)n1 | 16.2%
COc1ccc(CC(=O)Nc2ccc(-c3nnc(-c4ccccc4)o3)cc2)cc1 | -6.58%
CCN(CC(=O)NC(C)C)C(=O)CCNC(=O)c1ccc(Cl)cc1 | -4.01%
N#Cc1c(N)n(CCOC(=O)c2ccc(Cl)cc2)c2nc3ccccc3nc12 | 5%
COC(=O)c1ccc(/C=N\n2c(C)nnc2C)cc1 | -9.6%
COc1ccccc1N1CCN(C(=O)c2cc(-c3ccc(Cl)c(Cl)c3)on2)CC1 | -3.17%
Cc1ncc(CC(=O)n2cc(C(=O)c3cc(Cl)ccc3O)cn2)s1 | 5.26%
O=C(Nc1nnc(-c2ccc(Cl)cc2)o1)c1ccccc1Br | 100% (active)
COC(=O)c1ccc(NC(=O)CSc2nnc(CNc3ccc(OC)cc3)n2C)cc1 | 3.76%
CCN(CC)C(=O)CSc1nnc(-c2cccc(OC)c2)o1 | -2.54%
CC1=CC(C)(C)N(C(=O)CSc2nnc(-c3ccccc3)o2)c2ccc(C)cc21 | 65.4% (active)
